Calls of active or inactive are those of the source. The calls are words filed in the database; no cut-off is given here.
How the values were obtained:
Chorioallantoic membrane [1] = assay: Inhibition of VEGF165/bFGF-induced angiogenesis in chicken chorioallantoic membrane assessed a s decrease in number of vessels formed treated 8 hrs after VEGF/bFGF addition measured after 48 hrs by dissecting microscopic analysis; type: functional; conditions: Gallus gallus
[2] = target: Epidermal growth factor receptor (Homo sapiens, UniProt P00533); type: cell-based, A-431;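 further: EGF-stimulated EGFR phosphorylation in human A431 cells, compound preincubation 60 min before EGF, phosphotyrosine ELISA cytoblot read 10 min after stimulation, inhibition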
A-431 [3] = assay: Cytotoxicity against human A431 cells overexpressing EGFR assessed as inhibition of cell proliferation treated for 12 hrs measured after 36 hrs by CYQUANT dye based assay; type: functional
[4] = target: T1, Vascular endothelial growth factor receptor 2 (Homo sapiens, UniProt P35968); type: cell-based, U-251
[5] = target: T2, Vascular endothelial growth factor receptor 1 (Homo sapiens, UniProt P17948); assay: Inhibition of VEGF-induced VEGFR1 phosphorylation in human A498 cells overexpressing Flt-1 pretreated for 60 mins prior to VEGF addition measured after 10 mins by phosphotyrosine ELISA cytoblot analysis; type: cell-based
[6] = target: Platelet-derived growth factor receptor beta (Homo sapiens, UniProt P09619); assay: Inhibition of PDGF-BB-induced PDGFR beta phosphorylation in human SF539 cells overexpressing PDGFR beta pretreated for 60 mins prior to PDGF-BB addition measured after 10 mins by phosphotyrosine ELISA cytoblot analysis; type: cell-based, SF-539
[7] = target: T1, Vascular endothelial growth factor receptor 2; assay: Ratio of compound IC50 to semaxanib IC50 for VEGF-induced VEGFR2 phosphorylation in human U251 cells overexpressing Flk-1 by phosphotyrosine ELISA cytoblot analysis; type: cell-based; conditions: U-251
Method in brief: (§1)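 Cells at 60–75% confluence serum-starved 18 h, then pretreated 60 min with serial compound dilutions starting at 10 before growth factor stimulation. Cells fixed 30 min at 60 °C, then 70% ethanol 30 min, blocked with 1% BSA in TBS 1 h, HRP-anti-phosphotyrosine overnight, luminol ELISA substrate; light emission imaged.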

Chorioallantoic membrane [8] = assay: Ratio of semaxanib IC50 to compound IC50 for VEGF165/bFGF-induced angiogenesis in chicken chorioallantoic membrane by dissecting microscopic analysis; type: functional; conditions: Gallus gallus
B16-F10 [9] = assay: Antimetastatic activity against GFP-tagged mouse B16F10 cells isografted into syngeneic athymic Ncr nu/nu mouse assessed as decrease in number of B16F10 lung metastases at […], ip administered twice weekly starting from day 8 post-tumor inoculation by hematoxylin-eosin staining; type: functional, organism-based
B16-F10 [10] = assay: Antiangiogenic activity against GFP-tagged mouse B16F10 cells isografted into syngeneic athymic Ncr nu/nu mouse assessed as decrease in vascular density at […], ip administered twice weekly starting from day 8 post-tumor inoculation; type: functional, organism-based
[11] = target: T2, Vascular endothelial growth factor receptor 1; assay: Ratio of compound IC50 to CB676475 IC50 for VEGF-induced VEGFR1 phosphorylation in human A498 cells overexpressing Flt-1 by phosphotyrosine ELISA cytoblot analysis; type: cell-based; method in brief: as §1
Mus musculus [12] = assay: Toxicity in Ncr nu/nu mouse assessed as body weight loss at 7.5 to 10 mg/kg, ip administered twice weekly measured for 6 weeks by whole animal toxicity assay; type: organism-based; set-up: dose 7.5-10 mg/kg, route intraperitoneal; conditions: in vivo, 1008 h
Mus musculus [13] = assay: Toxicity in Ncr nu/nu mouse assessed as body weight loss at […], ip administered twice weekly measured for 6 weeks by whole animal toxicity assay; type: organism-based; conditions: in vivo, 1008 h
B16-F10 [14] = assay: Antitumor activity against GFP-tagged mouse B16F10 cells isografted into syngeneic athymic Ncr nu/nu mouse assessed as decrease in tumor growth rate at […], ip administered twice weekly starting from day 8 post-tumor inoculation; type: functional, organism-based
B16-F10 [15] = assay: Antitumor activity against GFP-tagged mouse B16F10 cells isografted into syngeneic athymic Ncr nu/nu mouse assessed as decrease in tumor volume at […], ip administered twice weekly starting from day 8 post-tumor inoculation; type: functional, organism-based
Mus musculus [16] = assay: Toxicity in Ncr nu/nu mouse assessed as body weight loss at 15 to 20 mg/kg, ip administered twice weekly measured for 6 weeks by whole animal toxicity assay; type: organism-based; set-up: dose 15-20 mg/kg, route intraperitoneal; conditions: in vivo, 1008 h
[17] = Toxicity in ip dosed Ncr nu/nu mouse assessed as maximum tolerated dose administered twice weekly by whole animal toxicity assay; type: organism-based; conditions: in vivo
B16-F10 [18] = assay: Antimetastatic activity against GFP-tagged mouse B16F10 cells isografted into syngeneic athymic Ncr nu/nu mouse assessed as decrease in number of B16F10 lung metastases at 10 mg/kg, ip administered twice weekly starting from day 8 post-tumor inoculation by hematoxylin-eosin staining; type: functional, organism-based; set-up: dose 10 mg/kg
B16-F10 [19] = assay: Antiangiogenic activity against GFP-tagged mouse B16F10 cells isografted into syngeneic athymic Ncr nu/nu mouse assessed as decrease in vascular density at 10 mg/kg, ip administered twice weekly starting from day 8 post-tumor inoculation; type: functional, organism-based; set-up: dose 10 mg/kg
B16-F10 [20] = assay: Antitumor activity against GFP-tagged mouse B16F10 cells isografted into syngeneic athymic Ncr nu/nu mouse assessed as decrease in tumor volume at 10 mg/kg, ip administered twice weekly starting from day 8 post-tumor inoculation; type: functional, organism-based; set-up: dose 10 mg/kg
Method in brief: (§2)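 Mice bearing subcutaneous GFP-tagged B16-F10 tumors; treatment began once most tumors were caliper-measurable (day 8) after random sorting into groups. Dosing 10 mg/kg IP every Monday AM and Thursday PM; sham animals received water. Tumor length, width and depth measured Mon/Wed/Fri; volume = L×W×D; growth rate by linear regression. n = 7–10.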

B16-F10 [21] = assay: Antitumor activity against GFP-tagged mouse B16F10 cells isografted into syngeneic athymic Ncr nu/nu mouse assessed as decrease in tumor growth rate at 10 mg/kg, ip administered twice weekly starting from day 8 post-tumor inoculation; type: functional, organism-based; set-up: dose 10 mg/kg; method in brief: as §2
Chorioallantoic membrane [22] = assay: Ratio of compound IC50 to semaxanib IC50 for VEGF165/bFGF-induced angiogenesis in chicken chorioallantoic membrane by dissecting microscopic analysis; type: functional; conditions: Gallus gallus
A-431 [23] = assay: Ratio of cisplatin IC50 to compound IC50 for human A431 cells overexpressing EGFR by CYQUANT dye based assay

T2 sequence (P17948 whole entry): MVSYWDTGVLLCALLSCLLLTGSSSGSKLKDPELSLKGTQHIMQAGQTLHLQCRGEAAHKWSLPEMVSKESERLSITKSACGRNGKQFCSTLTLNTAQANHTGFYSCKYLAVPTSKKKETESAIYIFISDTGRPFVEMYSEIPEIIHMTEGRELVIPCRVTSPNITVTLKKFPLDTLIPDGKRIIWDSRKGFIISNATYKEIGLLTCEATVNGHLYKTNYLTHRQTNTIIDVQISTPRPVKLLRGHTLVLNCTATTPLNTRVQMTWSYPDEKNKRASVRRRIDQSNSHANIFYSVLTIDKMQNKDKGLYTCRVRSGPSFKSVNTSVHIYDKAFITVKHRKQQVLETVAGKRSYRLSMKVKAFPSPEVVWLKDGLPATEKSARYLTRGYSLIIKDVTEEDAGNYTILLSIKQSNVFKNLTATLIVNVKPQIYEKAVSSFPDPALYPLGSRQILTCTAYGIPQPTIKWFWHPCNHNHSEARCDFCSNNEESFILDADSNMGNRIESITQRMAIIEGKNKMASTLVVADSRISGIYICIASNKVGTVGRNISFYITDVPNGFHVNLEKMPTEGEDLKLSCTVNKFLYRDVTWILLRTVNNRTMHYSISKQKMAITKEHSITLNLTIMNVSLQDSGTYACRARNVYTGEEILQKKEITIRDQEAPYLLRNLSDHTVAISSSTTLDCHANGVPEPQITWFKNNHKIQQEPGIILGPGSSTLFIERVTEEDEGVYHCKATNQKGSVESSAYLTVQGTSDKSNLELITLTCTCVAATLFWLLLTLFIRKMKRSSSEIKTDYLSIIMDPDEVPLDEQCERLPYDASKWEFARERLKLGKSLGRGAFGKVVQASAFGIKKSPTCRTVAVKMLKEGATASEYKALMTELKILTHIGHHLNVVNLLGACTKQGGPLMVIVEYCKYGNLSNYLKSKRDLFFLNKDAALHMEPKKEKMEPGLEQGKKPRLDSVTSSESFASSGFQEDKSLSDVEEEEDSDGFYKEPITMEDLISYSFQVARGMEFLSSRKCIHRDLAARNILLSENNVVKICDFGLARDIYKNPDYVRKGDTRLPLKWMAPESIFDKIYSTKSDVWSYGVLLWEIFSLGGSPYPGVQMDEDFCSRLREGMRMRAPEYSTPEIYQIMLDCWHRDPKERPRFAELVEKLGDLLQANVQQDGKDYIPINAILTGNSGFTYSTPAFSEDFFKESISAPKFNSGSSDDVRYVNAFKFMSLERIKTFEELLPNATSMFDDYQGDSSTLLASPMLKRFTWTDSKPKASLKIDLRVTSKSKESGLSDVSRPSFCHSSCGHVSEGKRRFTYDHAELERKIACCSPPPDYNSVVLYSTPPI
Platelet-derived growth factor receptor beta, sequence (P09619 whole entry): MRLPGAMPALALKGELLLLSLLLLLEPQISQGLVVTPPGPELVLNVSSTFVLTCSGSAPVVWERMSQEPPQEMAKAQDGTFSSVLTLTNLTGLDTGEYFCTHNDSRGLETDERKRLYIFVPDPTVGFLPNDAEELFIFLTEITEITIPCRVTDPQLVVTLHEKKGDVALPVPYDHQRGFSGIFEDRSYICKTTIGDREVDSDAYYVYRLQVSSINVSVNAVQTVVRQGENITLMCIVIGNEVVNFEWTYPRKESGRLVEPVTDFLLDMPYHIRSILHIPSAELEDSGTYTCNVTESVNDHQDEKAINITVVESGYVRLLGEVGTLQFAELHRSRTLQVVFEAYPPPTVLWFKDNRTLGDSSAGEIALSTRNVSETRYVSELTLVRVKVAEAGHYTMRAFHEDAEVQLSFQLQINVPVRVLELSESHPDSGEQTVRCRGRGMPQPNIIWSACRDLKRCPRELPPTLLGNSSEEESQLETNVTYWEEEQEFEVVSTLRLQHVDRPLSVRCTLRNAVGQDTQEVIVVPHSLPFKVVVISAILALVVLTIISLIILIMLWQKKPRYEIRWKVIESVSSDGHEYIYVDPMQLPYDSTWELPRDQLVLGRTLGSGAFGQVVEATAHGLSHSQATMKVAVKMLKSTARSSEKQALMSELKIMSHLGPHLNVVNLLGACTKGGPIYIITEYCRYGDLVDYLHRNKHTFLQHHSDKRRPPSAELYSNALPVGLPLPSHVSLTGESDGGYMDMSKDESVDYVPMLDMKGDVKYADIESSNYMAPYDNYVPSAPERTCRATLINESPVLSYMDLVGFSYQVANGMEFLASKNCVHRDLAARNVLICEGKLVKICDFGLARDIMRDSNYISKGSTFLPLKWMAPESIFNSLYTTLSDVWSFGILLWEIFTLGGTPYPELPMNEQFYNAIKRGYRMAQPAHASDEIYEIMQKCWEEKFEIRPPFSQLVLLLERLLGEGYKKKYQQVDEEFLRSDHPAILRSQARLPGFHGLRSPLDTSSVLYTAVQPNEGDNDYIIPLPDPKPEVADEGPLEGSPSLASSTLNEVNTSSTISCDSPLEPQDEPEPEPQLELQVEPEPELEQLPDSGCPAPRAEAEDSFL
T1 sequence (P35968 whole entry): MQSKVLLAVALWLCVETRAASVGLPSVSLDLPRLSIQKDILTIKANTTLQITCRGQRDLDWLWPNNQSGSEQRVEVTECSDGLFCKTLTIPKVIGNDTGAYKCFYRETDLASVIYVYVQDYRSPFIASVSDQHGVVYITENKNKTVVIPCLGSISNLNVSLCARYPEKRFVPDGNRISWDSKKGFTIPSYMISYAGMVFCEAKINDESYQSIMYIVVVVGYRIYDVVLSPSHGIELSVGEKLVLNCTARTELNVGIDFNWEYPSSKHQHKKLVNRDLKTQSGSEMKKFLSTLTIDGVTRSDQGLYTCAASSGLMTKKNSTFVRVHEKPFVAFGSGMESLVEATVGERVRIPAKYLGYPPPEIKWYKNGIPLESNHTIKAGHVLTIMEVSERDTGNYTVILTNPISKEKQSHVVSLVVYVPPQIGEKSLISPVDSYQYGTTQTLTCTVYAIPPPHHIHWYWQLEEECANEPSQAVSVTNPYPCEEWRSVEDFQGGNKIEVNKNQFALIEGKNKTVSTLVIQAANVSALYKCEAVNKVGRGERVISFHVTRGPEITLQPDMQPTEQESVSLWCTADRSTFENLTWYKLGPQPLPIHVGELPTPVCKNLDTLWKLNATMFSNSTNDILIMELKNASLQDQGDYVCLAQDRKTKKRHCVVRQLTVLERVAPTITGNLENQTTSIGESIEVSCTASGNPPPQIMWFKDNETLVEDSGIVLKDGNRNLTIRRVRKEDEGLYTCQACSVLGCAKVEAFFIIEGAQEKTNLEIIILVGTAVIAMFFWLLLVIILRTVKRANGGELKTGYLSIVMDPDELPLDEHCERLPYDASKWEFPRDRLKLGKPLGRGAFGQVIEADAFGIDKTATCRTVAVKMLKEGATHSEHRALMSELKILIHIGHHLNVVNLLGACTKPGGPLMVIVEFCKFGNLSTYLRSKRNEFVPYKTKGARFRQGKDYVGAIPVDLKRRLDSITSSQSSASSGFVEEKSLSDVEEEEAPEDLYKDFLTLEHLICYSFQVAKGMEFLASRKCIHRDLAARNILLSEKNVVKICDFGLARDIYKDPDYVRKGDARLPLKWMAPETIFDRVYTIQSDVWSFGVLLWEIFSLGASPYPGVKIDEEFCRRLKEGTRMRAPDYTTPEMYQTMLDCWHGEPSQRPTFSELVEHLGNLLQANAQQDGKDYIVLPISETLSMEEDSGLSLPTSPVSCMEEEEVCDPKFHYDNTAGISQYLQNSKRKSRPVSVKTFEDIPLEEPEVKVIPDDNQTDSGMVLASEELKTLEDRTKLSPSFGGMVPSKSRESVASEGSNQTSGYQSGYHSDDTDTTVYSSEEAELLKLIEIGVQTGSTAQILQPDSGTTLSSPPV
Epidermal growth factor receptor, sequence (P00533 whole entry): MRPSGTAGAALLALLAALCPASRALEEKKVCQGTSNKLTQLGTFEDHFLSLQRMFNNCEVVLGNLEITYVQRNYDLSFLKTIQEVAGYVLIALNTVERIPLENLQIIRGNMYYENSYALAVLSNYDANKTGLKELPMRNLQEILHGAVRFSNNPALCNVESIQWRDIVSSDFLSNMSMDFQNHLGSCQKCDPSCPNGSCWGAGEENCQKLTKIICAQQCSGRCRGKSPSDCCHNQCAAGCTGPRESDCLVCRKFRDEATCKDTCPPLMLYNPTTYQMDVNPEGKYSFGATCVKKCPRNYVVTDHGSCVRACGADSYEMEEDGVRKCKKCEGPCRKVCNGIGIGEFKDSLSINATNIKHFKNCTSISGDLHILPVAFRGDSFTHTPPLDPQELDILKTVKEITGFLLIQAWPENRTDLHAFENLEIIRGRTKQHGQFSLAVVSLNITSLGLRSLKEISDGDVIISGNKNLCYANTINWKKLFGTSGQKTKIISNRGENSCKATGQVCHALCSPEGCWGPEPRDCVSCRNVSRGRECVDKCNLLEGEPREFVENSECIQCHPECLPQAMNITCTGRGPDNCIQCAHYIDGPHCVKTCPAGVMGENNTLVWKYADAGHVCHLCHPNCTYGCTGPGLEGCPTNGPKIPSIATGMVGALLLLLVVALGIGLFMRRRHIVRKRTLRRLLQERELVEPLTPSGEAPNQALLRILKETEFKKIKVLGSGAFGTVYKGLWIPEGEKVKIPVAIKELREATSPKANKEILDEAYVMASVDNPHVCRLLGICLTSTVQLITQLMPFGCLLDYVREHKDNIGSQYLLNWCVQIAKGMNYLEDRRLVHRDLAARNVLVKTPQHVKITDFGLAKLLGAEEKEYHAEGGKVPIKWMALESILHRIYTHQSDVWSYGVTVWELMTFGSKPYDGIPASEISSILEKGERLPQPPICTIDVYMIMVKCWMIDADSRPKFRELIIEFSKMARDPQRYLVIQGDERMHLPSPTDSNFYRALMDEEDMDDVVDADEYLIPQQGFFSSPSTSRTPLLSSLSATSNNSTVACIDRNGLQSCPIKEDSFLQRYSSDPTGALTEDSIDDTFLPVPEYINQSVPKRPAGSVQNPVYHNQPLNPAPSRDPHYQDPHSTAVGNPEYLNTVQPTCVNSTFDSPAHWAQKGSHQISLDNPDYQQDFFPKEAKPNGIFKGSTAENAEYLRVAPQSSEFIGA

Row | IC50 [2] [µM] | IC50 [4] [µM] | IC50 [5] [µM] | IC50 [6] [µM] | Ratio IC50 [11] | SMILES | IC50 (Chorioallantoic membrane [1]) [µM] | IC50 (A-431 [3]) [µM] | also measured
1 | 15.6 | 124 | > 200 | > 500 | – | Nc1nc(Nc2ccc(F)c(C(F)(F)F)c2)c2cc(CCc3ccccn3)[nH]c2n1 | 14 | 3.2 | –
2 | 19.3 | 16.7 | > 200 | > 500 | – | Nc1nc(Nc2cccc(C(F)(F)F)c2)c2cc(CCc3ccccn3)[nH]c2n1 | 1.09 | 3.4 | Ratio IC50 [7]: 1.5
3 | 16.3 | 89.3 | > 200 | > 500 | – | CC(C)(C)C(=O)Nc1nc(Nc2ccc(F)c(Cl)c2)c2cc(CCc3ccccn3)[nH]c2n1 | 2 | 2.6 | –
4 | 111 | > 200 | > 200 | > 500 | – | Nc1nc(Nc2ccc(F)c(Cl)c2)c2cc(CCc3ccccn3)[nH]c2n1 | 11.3 | 27 | –
5 | – | 49.9 | > 50 | 13.4 | – | Nc1nc(Nc2cccc(Br)c2)c2cc(CCc3ccccn3)[nH]c2n1 | 7.23 | 19.6 | –
6 | 12.8 | 16.7 | 130 | > 500 | 5 | CC(C)(C)C(=O)Nc1nc(Nc2cccc(C(F)(F)F)c2)c2cc(CCc3ccccn3)[nH]c2n1 | 1.6 | 2.9 | Ratio IC50 [7]: 1.5
7 | – | – | – | – | – | CN(Cc1cnc2nc(N)nc(N)c2n1)c1ccc(C(=O)N[C@@H](CCC(=O)O)C(=O)O)cc1 | – | – | inhibition (B16-F10 [18]): Active; inhibition (B16-F10 [19]): Active; inhibition (B16-F10 [20]): Active; inhibition (B16-F10 [21]): Active
8 | 5.4 | > 200 | > 200 | 89.7 | – | CC(C)(C)C(=O)Nc1nc(Nc2ccc(F)c(Br)c2)c2cc(CCc3ccccn3)[nH]c2n1 | 0.9 | 1 | Ratio IC50 (Chorioallantoic membrane [22]): 10
9 | 26.9 | 151 | 190 | > 500 | 5 | CC(C)(C)C(=O)Nc1nc(Nc2ccc(F)c(C(F)(F)F)c2)c2cc(CCc3ccccn3)[nH]c2n1 | 8.6 | 1.9 | –
10 | > 200 | 126 | 156 | 430 | 5 | C#Cc1cccc(Nc2nc(NC(=O)C(C)(C)C)nc3[nH]c(CCc4ccccn4)cc23)c1 | 3.2 | 29.9 | –
11 | 19.9 | 43.6 | 103 | 331 | 5 | C#Cc1cccc(Nc2nc(N)nc3[nH]c(CCc4ccccn4)cc23)c1 | 13.9 | 0.9 | Ratio IC50 (A-431 [23]): 8

Row | SMILES | IC50 [2] [µM] | IC50 [4] [µM] | IC50 [5] [µM] | IC50 [6] [µM] | Ratio IC50 [11] | IC50 (Chorioallantoic membrane [1]) [µM] | IC50 (A-431 [3]) [µM] | also measured
12 | Nc1nc(Nc2ccc(F)c(Br)c2)c2cc(CCc3ccccn3)[nH]c2n1 | 85.9 | 24.1 | 93.6 | > 500 | 5 | 0.07 | 12.2 | Ratio IC50 (Chorioallantoic membrane [8]): 1.2; inhibition (B16-F10 [9]): Active; Ratio IC50 [7]: 2.4; inhibition (B16-F10 [10]): Active; Activity (Mus musculus [12]): Non-toxic; Activity (Mus musculus [13]): 1%; inhibition (B16-F10 [14]): Active; inhibition (B16-F10 [15]): Active; Activity (Mus musculus [16]): Toxic; MTD [17]: 12.5 mg/kg

Reference: ChEMBL document CHEMBL2331499, “N2-Trimethylacetyl substituted and unsubstituted-N4-phenylsubstituted-6-(2-pyridin-2-ylethyl)-7H-pyrrolo[2,3-d]pyrimidine-2,4-diamines: design, cellular receptor tyrosine kinase inhibitory activities and in vivo evaluation as antiangiogenic, antimetastatic and antitumor agents” (Bioorg Med Chem, 2013)
